These results are taken from ChEMBL document CHEMBL1127428, “Studies of the active conformation of a novel series of benzamide dopamine D2 agonists” (J Med Chem, 1994).

Data set [1] deals with D(2) dopamine receptor (Homo sapiens, UniProt P14416). The experiment in a line: In vitro inhibition of forskolin-stimulated cAMP accumulation in GH4C1 cells transfected with the human Dopamine D2 receptor. It is filed as functional, cell-based, GH4-C1.
Data set [2] in a line: (§1) Tested in vitro for intrinsic activity relative to quinpirole. The gist of the method: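 GH4C1 cells transfected with human D2 receptor (long form); agonism read as inhibition of forskolin-stimulated cAMP accumulation. Intrinsic activity = maximal response relative to the full D2 agonist quinpirole (set at 1.0).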
For data set [3], the target named is D(2) dopamine receptor (Rattus norvegicus, UniProt P61169). The experiment in a line: Binding affinity towards Dopamine D2 receptor from rat striatal membranes, using [3H]- spiperone as radioligand. The method, boiled down: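 Displacement of [3H]spiperone (0.2 nM, final) from rat striatal membranes; nonspecific binding defined with (+)-butaclamol (1 μM). Four to six concentrations, each run in triplicate; IC50 obtained by nonlinear regression.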

Data set [4] is filed under the species Mus musculus. The experiment in a line: Tested for the inhibition of Spontaneous locomotor activity. It is filed as functional. The method, boiled down: (§2)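 Mice dosed ip, then immediately tested for 1 h of exploratory locomotion in darkened cylindrical photobeam chambers. Activity expressed as percent of vehicle-treated animals. ED50 (95% confidence range) derived from three to six doses, 6–18 animals per dose.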

For data set [5], the system named is Mus musculus. The data set can be described thus: Tested for the inhibition of Spontaneous locomotor activity; Not active, ED50 > 30 mg/kg. It is filed as functional, organism-based. Details: dose 30 mg/kg. The method, boiled down: as §2
Data set [6] is described as follows: as §1. It counts as ADME. The method, boiled down: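 Human D2 receptor (long form) expressed by transfection in GH4C1 cells. Agonism was read as inhibition of forskolin-stimulated cAMP accumulation. Intrinsic activity was the maximal response expressed relative to the maximal response of the full D2 agonist quinpirole.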

Active and inactive are the calls of the source. The rule behind the calls is not given here.

Chain of D(2) dopamine receptor (Homo sapiens, UniProt P14416) (P14416 whole entry): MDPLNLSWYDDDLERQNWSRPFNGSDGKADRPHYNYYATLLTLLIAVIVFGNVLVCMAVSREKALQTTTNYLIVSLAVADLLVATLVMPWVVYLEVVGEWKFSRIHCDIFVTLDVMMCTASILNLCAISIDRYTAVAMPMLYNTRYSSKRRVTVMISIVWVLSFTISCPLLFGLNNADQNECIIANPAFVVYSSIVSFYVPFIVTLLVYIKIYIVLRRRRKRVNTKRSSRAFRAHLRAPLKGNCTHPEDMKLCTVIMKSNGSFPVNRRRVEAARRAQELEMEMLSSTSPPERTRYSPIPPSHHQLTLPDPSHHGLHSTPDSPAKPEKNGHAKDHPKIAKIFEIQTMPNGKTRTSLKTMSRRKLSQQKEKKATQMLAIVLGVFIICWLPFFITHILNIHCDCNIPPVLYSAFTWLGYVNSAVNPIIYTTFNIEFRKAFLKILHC
Chain of D(2) dopamine receptor (Rattus norvegicus, UniProt P61169) (P61169 whole entry): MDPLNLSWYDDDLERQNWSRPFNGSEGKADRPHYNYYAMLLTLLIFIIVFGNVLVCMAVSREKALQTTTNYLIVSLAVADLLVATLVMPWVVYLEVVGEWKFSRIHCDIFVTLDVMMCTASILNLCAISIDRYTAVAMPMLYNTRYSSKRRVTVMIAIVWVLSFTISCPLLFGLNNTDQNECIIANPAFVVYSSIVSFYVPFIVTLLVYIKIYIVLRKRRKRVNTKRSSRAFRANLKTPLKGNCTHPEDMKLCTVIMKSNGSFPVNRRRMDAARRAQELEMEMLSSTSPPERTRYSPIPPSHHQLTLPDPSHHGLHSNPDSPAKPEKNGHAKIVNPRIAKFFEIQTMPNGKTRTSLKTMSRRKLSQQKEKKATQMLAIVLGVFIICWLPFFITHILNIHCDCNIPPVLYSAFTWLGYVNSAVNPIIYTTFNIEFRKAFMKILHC

`O=C(N[C@@H]1CC[C@H]2C[C@@H](N3CCN(c4ccccn4)CC3)CC[C@@H]2C1)c1ccccc1`: the midpoint of the response in data set [1], the EC50, lay at 10.4 nM. Moreover, the Intrinsic activity in data set [2] came to 0.98. The compound further registered an IC50 in data set [3] of 72.7 nM. The ED50 in data set [4] worked out at 0.1 mg/kg.

In data set [1], `O=C(N[C@H]1CC[C@H]2C[C@H](N3CCN(c4ccccn4)CC3)CC[C@@H]2C1)c1ccccc1` yielded an EC50 of more than 1000 nM. The 50% inhibitory concentration (IC50) in data set [3] stood at 7100 nM. Further, the ED50 entry in data set [5] was “inactive”.

`O=C(N[C@@H]1CC[C@H]2C[C@H](N3CCN(c4ccccn4)CC3)CC[C@@H]2C1)c1ccccc1` had an EC50 in data set [1] of more than 1000 nM. The compound further registered an IC50 in data set [3] of 5800 nM. This compound yielded a 50% effective dose (ED50) in data set [4] of 14.3 mg/kg.

`O=C(N[C@H]1CC[C@H](CCN2CCN(c3ccccn3)CC2)CC1)c1ccccc1` gave an EC50 in data set [1] of 4.9 nM. The same compound had an Intrinsic activity in data set [2] of 0.83. In data set [3], this compound displayed an IC50 of 443 nM. Also, it took a dose of 0.16 mg/kg to reach the 50% effect level in data set [4] (ED50).

In the case of `CCCN1CCC[C@@H]2Cc3n[nH]cc3C[C@H]21` (single isomer, unassigned) [QUINPIROLE], the Intrinsic activity in data set [6] was 1.

Turning to `O=C(N[C@H]1CC[C@H]2C[C@@H](N3CCN(c4ccccn4)CC3)CC[C@@H]2C1)c1ccccc1`, the midpoint of the response in data set [1], the EC50, lay at 240 nM. In data set [2], the Intrinsic activity was 0.63. The same compound yielded an IC50 in data set [3] of 1100 nM. It took a dose of 6.9 mg/kg to reach the 50% effect level in data set [4] (ED50).

Broadly, the EC50 is the concentration needed to bring the measured effect to its halfway point. A high value points to a less potent agent. One may read the IC50 as the concentration needed to halve the response being measured. High values mean lower potency, low ones higher potency. The term ED50 denotes the dose that gives a 50% effect, or the effect in half of the subjects.
